Laboratory results published in ChEMBL document CHEMBL5154784, “Design, Synthesis, Biological Evaluation, and Computational Studies of Novel Ureidopropanamides as Formyl Peptide Receptor 2 (FPR2) Agonists to Target the Resolution of Inflammation in Central Nervous System Disorders” (J Med Chem, 2022).

Tests used:
[1] = Metabolic stability in rat liver microsomes assessed as compound remaining at 10 uM preincubated for 10 mins followed by NADPH addition and measured after 30 mins by HPLC analysis; assay type: ADME, Microsome; conditions: time 40 min, read-out: Stability
Procedure, shortened: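 Rat liver microsomes (1.0 mg/mL protein), compound 10 μM final in 100 mM potassium phosphate pH 7.4, pre-incubated 10 min at 37 °C, then NADPH regenerating system added. After 30 min, % parent remaining by HPLC-DAD (C18, MeOH/H2O 80:20) versus incubation without NADPH system.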

[2] = target: T1, fMet-Leu-Phe receptor (Homo sapiens, UniProt P21462); assay: Agonist activity at human FPR1 transfected in human HL-60 cells assessed as increase in calcium mobilization measured every 5 seconds for 240 secs by Fluo-4-AM dye based fluorescence assay; assay type: functional, cell-based
T1 sequence (P21462 whole entry): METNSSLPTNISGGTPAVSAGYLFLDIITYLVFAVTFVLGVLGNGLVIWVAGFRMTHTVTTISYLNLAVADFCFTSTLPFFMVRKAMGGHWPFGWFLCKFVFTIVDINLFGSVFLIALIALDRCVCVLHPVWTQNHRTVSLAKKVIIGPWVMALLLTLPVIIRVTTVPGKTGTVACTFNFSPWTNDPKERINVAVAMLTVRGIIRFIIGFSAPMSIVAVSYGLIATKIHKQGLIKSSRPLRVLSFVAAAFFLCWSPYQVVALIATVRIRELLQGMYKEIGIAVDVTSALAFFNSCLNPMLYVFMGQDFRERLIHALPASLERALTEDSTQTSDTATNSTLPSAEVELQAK

[3] = target: T2, N-formyl peptide receptor 2 (Homo sapiens, UniProt P25090); assay: Agonist activity at human FPR2 transfected in human HL-60 cells assessed as increase in calcium mobilization measured every 5 seconds for 240 secs by Fluo-4-AM dye based fluorescence assay; assay type: functional, cell-based
T2 sequence (P25090 whole entry): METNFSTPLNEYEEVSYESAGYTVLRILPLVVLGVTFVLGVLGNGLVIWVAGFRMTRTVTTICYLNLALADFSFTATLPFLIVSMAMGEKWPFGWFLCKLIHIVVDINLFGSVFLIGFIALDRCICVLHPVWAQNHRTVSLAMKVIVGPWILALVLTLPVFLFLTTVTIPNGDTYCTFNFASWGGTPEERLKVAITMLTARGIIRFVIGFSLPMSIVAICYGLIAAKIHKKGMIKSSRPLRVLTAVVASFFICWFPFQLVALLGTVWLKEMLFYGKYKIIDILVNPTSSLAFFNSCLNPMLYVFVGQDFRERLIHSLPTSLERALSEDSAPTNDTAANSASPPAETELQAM

[4] = target: T2, N-formyl peptide receptor 2; assay: Antagonist activity at human FPR2 transfected in human HL-60 cells assessed as inhibition of WKYMVM-induced intracellular calcium mobilization preincubated for 10 mins followed by WKYMVM addition measured every 5 seconds for 240 secs by Fluo-4-AM dye based fluorescence assay; assay type: functional, cell-based
Procedure, shortened: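 Fluo-4-loaded FPR2-HL60 cells pre-incubated 10 min with compound (1% DMSO final), then challenged with 5 nM WKYMVM. Maximum change over baseline taken as response. IC50 by four-parameter logistic regression of at least 5–6 point curves.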

[5] = target: T1, fMet-Leu-Phe receptor; assay: Antagonist activity at human FPR1 transfected in human HL-60 cells assessed as inhibition of fMLF-induced intracellular calcium mobilization preincubated for 10 mins followed by fMLF addition and measured every 5 seconds for 240 secs by Fluo-4-AM dye based fluorescence assay; assay type: functional, cell-based
[6] = Cytotoxicity against mouse N9 cells assessed as reduction in cell viability incubated for 48 hrs by MTT assay; assay type: toxicity, cell-based
Procedure, shortened: (§1)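 MTT 0.5 mg/mL added for 3–4 h at 37 °C, formazan dissolved in DMSO/EtOH 1:1, absorbance read at 570 and 630 nm. Mean ± SD from at least two to three experiments in triplicate.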

[7] = target: T3, N-formyl peptide receptor 2 (Homo sapiens) (UniProt P25090); assay: Agonist activity at human FPR2 transfected in HL-60 cells assessed as induction of intracellular calcium ions mobilization using WKYMVM as substrate preincubated for 10 mins followed by substrate addition and measured every 5 seconds for 240 secs by Fluo-4-AM dye based fluorescent assay relative to control; assay type: functional, cell-based; conditions: filed as agonist
T3 sequence (whole entry): T2 sequence (P25090 whole entry)

[8] = Cytotoxicity against mouse N9 cells assessed as reduction in cell viability at 1 to 100 uM incubated for 48 hrs by MTT assay relative to control; assay type: toxicity, cell-based; conditions: n9, 48 h, dose 1-100 µM; procedure, shortened: as §1
[9] = Cytotoxicity against mouse N9 cells assessed as reduction in cell viability by measuring LDH release at 0.5 to 5 uM incubated for 24 hrs by LDH assay; assay type: toxicity, cell-based; conditions: n9, 24 h, dose 0.5-5 µM
Procedure, shortened: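 N9 cells (2 × 10^4/well) given compound at 0.5 or 5 μM, alone or with LPS (E. coli O111:B4, 100 ng/mL) added 30 min later, for 24 h at 37 °C. Released LDH measured in supernatant (30 min, room temperature, 490/630 nm). Expressed as % of untreated cells, mean ± SEM, at least three experiments in triplicate.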

[10] = Antiinflammatory activity against Sprague-Dawley rat primary microglial cells assessed as reduction in IL-1beta expression at 0.1 uM incubated for 1 hr by ELISA method (reference value: 100 +/- 13 %); assay type: functional, Microglia; design: scale not given: the % may be the effect or the level left
[11] = Antiinflammatory activity against Sprague-Dawley rat primary microglial cells assessed as reduction in TNF-alpha expression at 0.1 uM incubated for 1 hr by ELISA method (reference value: 100 +/- […]); assay type: functional, Microglia; design: scale not given: the % may be the effect or the level left
[12] = Antiinflammatory activity against Sprague-Dawley rat primary microglial cells assessed as reduction in IL-6 expression at 0.1 uM incubated for 1 hr by ELISA method (reference value: 100 +/- 2.16 %); assay type: functional, Microglia; design: scale not given: the % may be the effect or the level left
[13] = test system: Microglia; assay: Anti-inflammatory activity against Sprague-Dawley rat primary microglial cells assessed as reduction in IL-10 expression at 0.1 uM incubated for 1 hr by ELISA method (reference value: 100 +/- 3.9 %); assay type: functional; design: scale not given: the % may be the effect or the level left
[14] = Neurotoxicity against Sprague-Dawley rat primary microglial cells assessed as reduction in cell viability by measuring LDH release at 0.1 uM incubated for 24 hrs by LDH assay; assay type: toxicity, cell-based; conditions: microglia
Procedure, shortened: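 Sprague–Dawley rat neonatal cortical microglia (>95% Iba-1+), switched to 1% FBS medium 1 h before treatment. Compound 0.1 μM for 1 h, then LPS 100 ng/mL for 24 h; WRW4 10 μM given 30 min before in some sets, 0.1% vehicle. Supernatant LDH read at 540 nm, % of vehicle controls, mean ± SEM.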

Compound | remaining at 0.5 h, 10 µM [1] | EC50 [2] | EC50 [3] | IC50 [4] | EC50 at 48 h [6] | Efficacy [7] | further results
N#Cc1ccc(C[C@@H](NC(=O)Nc2ccc(F)cc2)C(=O)NC2CCCCNC2=O)cc1 (some centres not stated) | 78% | 4.2 µM | 1 µM | 3.8 µM | > 100 µM | 140% | IC50 [5]: 40.4 µM; Activity [8]: 36%
N#Cc1ccc(C[C@@H](NC(=O)Nc2ccc(F)cc2)C(=O)N2CCCC2)cc1 | 61% | 26.4 µM | 5.2 µM | 16.5 µM | > 100 µM | 105% | IC50 [5]: 43.9 µM; Activity [8]: 59%
N#Cc1ccc(C[C@@H](NC(=O)Nc2ccc(F)cc2)C(=O)N2CCc3ccc(F)cc32)cc1 | 28% | – | – | – | – | – | Activity [9]: Toxic
H-WRWWWW-NH2 | – | – | – | – | – | – | Activity [10]: 103%; Activity [11]: 121%; Activity [12]: 108%; Activity [13]: 103%
N#Cc1ccc(C[C@H](NC(=O)Nc2ccc(F)cc2)C(=O)N2CCc3cc(F)ccc32)cc1 | 19% | 4.8 µM | 0.16 µM | 0.21 µM | 29.4 µM | 110% | Activity [9]: Non-Toxic
N#Cc1ccc(C[C@H](NC(=O)Nc2ccc(F)cc2)C(=O)N2CCC(F)(F)CC2)cc1 | 67% | – | 19.5 µM | 30.1 µM | > 100 µM | 80% | Activity [8]: 9%
N#Cc1ccc(C[C@H](NC(=O)Nc2ccc(F)cc2)C(=O)NC2CCCCNC2=O)cc1 (some centres not stated) | 85% | 0.78 µM | 0.17 µM | 0.35 µM | > 100 µM | 105% | Activity [9]: Non-Toxic; IC50 [5]: 3.5 µM; Activity [8]: 53%
N#Cc1ccc(C[C@H](NC(=O)Nc2ccc(F)cc2)C(=O)N2CCCC2)cc1 | – | 15.3 µM | 3.1 µM | 6.4 µM | > 100 µM | 100% | IC50 [5]: 33.8 µM; Activity [8]: 55%
N#Cc1ccc(C[C@@H](NC(=O)Nc2ccc(F)cc2)C(=O)N2CCc3cc(F)ccc32)cc1 | – | 1.8 µM | 0.41 µM | 3.4 µM | 23.8 µM | 90% | –
N#Cc1ccc(C[C@H](NC(=O)Nc2ccc(F)cc2)C(=O)N2Cc3ccccc3C2)cc1 | 31% | – | 0.34 µM | 4.4 µM | – | – | Activity [9]: Non-Toxic
N#Cc1ccc(C[C@@H](NC(=O)Nc2ccc(F)cc2)C(=O)N2CCCCC2)cc1 | 25% | – | 13.4 µM | 49.3 µM | – | – | –
N#Cc1ccc(C[C@H](NC(=O)Nc2ccc(F)cc2)C(=O)N2CCc3ccccc3C2)cc1 | 6% | – | 0.24 µM | 0.03 µM | – | – | Activity [9]: Non-Toxic
N#Cc1ccc(C[C@@H](NC(=O)Nc2ccc(F)cc2)C(=O)N2CCC(F)(F)CC2)cc1 | 62% | – | – | – | > 100 µM | – | Activity [8]: 40%
N#Cc1ccc(C[C@H](NC(=O)Nc2ccc(F)cc2)C(=O)N2CCc3ccccc32)cc1 | 22% | – | 0.026 µM | 0.01 µM | – | – | Activity [9]: Non-Toxic; Activity [14]: Non-Toxic
CC1(C)CN(C(=O)[C@@H](Cc2ccc(C#N)cc2)NC(=O)Nc2ccc(F)cc2)c2ccccc21 | 65% | – | 6.9 µM | 16.4 µM | – | – | –
N#Cc1ccc(C[C@H](NC(=O)Nc2ccc(F)cc2)C(=O)NCC2(c3ccc(F)c(Cl)c3)CC2)cc1 | – | – | – | – | 3.26 µM | – | Activity [9]: Non-Toxic
N#Cc1ccc(C[C@@H](NC(=O)Nc2ccc(F)cc2)C(=O)N2CCc3ccccc3C2)cc1 | 4% | – | 1.3 µM | 3.5 µM | – | – | –
N#Cc1ccc(C[C@H](NC(=O)Nc2ccc(F)cc2)C(=O)N2CCc3ccc(F)cc3C2)cc1 | 8% | – | 0.45 µM | 0.26 µM | – | – | –
N#Cc1ccc(C[C@@H](NC(=O)Nc2ccc(F)cc2)C(=O)N2Cc3ccccc3C2)cc1 | 15% | – | 19.3 µM | – | – | – | –
N#Cc1ccc(C[C@@H](NC(=O)Nc2ccc(F)cc2)C(=O)N2CCc3ccc(F)cc3C2)cc1 | 14% | – | 0.62 µM | 0.24 µM | – | – | –
N#Cc1ccc(C[C@H](NC(=O)Nc2ccc(F)cc2)C(=O)N2CCCCC2)cc1 | – | – | 0.98 µM | 12 µM | – | – | –
N#Cc1ccc(C[C@@H](NC(=O)Nc2ccc(F)cc2)C(=O)N2CCc3ccccc32)cc1 | 14% | – | 5.6 µM | 3.9 µM | – | – | –
CC1(C)CN(C(=O)[C@H](Cc2ccc(C#N)cc2)NC(=O)Nc2ccc(F)cc2)c2ccccc21 | – | – | 2.3 µM | 2.7 µM | – | – | –
N#Cc1ccc(C[C@@H](NC(=O)Nc2ccc(F)cc2)C(=O)N2CCc3cccnc32)cc1 | 10% | – | 1.1 µM | 1.2 µM | – | – | –
N#Cc1ccc(C[C@H](NC(=O)Nc2ccc(F)cc2)C(=O)N2CCc3cccnc32)cc1 | 14% | – | 0.16 µM | 0.14 µM | – | – | –
CC1(C)CN(C(=O)[C@H](Cc2ccc(C#N)cc2)NC(=O)Nc2ccc(F)cc2)Cc2cc(F)ccc21 | 34% | – | 1.6 µM | 0.6 µM | – | – | –
N#Cc1ccc(C[C@@H](NC(=O)Nc2ccc(F)cc2)C(=O)N2Cc3ccc(F)cc3C2)cc1 | 72% | 5.6 µM | 7.2 µM | – | 9.44 µM | 45% | –
N#Cc1ccc(C[C@H](NC(=O)Nc2ccc(F)cc2)C(=O)N2Cc3ccc(F)cc3C2)cc1 | – | 3.3 µM | 1.7 µM | 4.4 µM | 18.2 µM | 70% | –
N#Cc1ccc(C[C@H](NC(=O)Nc2ccc(F)cc2)C(=O)N2CCCc3ccccc32)cc1 | 10% | 1.2 µM | 0.27 µM | 0.013 µM | 14.7 µM | 120% | Activity [9]: Toxic; IC50 [5]: 24.2 µM
N#Cc1ccc(C[C@@H](NC(=O)Nc2ccc(F)cc2)C(=O)N2CCCc3ccccc32)cc1 | 7% | 0.44 µM | 0.25 µM | 0.012 µM | 13.7 µM | 175% | IC50 [5]: 17.4 µM
